# Exocytosis inh: LAMP-1 surface exposure blockers, TALL-104 cells – cell-based, flow cytometry, MLPCN library, primary screen | TALL-104 LAMP-1 surface exposure; cells stimulated with thapsigargin and PMA | inhibition, % at 10 µM | actives 0.66% (n = 360,000);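 active means inhibition above about 55%, limit read from the data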
# HKDC1 inh: HKDC1 hexokinase inhibitors, primary screen, biochemical, fluorescence, uHTS | Q2TB90 | recombinant HKDC1, G6PDH/diaphorase resazurin coupled fluorescence | inhibition, % at 20 µM | actives 0.16% (n = 340,000);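 active means inhibition above about 35% when tested at 20 µM, limit read from the data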;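 further: plate controls were DMSO wells with enzyme for no effect and DMSO wells lacking enzyme for full effect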
#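 System: Recombinant HKDC1 hexokinase | Amount: HKDC1 at 5 µg/mL | Reagent: Glucose with 1 mM ATP | Doses: Single 20 µM dose | Incubation: Reaction time 90 min, room temperature, protected from light | Signal: Coupled resazurin fluorescence, excitation 525 nm, emission 613 nm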
# ABHD5-PLIN5 inh: ABHD5-PLIN5 interaction inhibitors, primary screen, cell lysate, split luciferase complementation, luminescence; Perilipin-5 (Homo sapiens) + 1-acylglycerol-3-phosphate O-acyltransferase ABHD5 (Homo …; actives 0.78% (n = 360,000); Split G. princeps luciferase complementation, 4 h; inhibition, % at 4 µM;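 active means inhibition above the mean inhibition across every tested compound plus 3 SD, cut at about 22% in these data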;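 further: 0% = DMSO only wells and the 100% control is not disclosed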
# Target sequence (Q00G26 whole entry, looked up): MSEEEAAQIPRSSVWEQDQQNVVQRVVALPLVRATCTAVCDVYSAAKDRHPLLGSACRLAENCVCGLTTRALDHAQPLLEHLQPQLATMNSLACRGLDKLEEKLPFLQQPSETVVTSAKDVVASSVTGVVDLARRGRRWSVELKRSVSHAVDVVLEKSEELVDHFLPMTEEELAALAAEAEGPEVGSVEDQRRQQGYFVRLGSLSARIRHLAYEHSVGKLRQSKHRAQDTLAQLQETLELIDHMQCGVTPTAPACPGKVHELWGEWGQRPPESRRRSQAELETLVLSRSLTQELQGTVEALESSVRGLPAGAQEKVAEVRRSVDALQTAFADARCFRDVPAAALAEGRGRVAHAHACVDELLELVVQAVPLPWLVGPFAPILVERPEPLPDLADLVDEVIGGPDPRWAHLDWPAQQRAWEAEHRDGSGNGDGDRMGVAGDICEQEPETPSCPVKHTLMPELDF
# Target sequence (Q8WTS1 whole entry, looked up): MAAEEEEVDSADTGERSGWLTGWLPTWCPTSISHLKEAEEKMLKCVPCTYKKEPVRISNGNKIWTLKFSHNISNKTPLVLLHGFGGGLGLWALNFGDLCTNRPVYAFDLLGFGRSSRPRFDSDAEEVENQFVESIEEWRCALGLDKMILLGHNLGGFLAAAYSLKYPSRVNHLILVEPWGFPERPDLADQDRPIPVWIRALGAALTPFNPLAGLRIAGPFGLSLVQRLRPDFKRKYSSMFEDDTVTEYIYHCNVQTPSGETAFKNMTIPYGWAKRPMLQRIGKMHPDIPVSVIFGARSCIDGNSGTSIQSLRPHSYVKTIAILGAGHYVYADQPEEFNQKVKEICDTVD
# PfG6PD inh: PfG6PD enzyme inhibitors, primary screen, biochemical, fluorescence intensity, uHTS; glucose-6-phosphate dehydrogenase-6-phosphogluconolactonase (Plasmodium falciparum 3D7); PfGluPho enzyme, NADPH resazurin-diaphorase fluorescence; inhibition, % at 20 µM; actives 0.78% (n = 350,000); AID 504690, 2011;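 active means inhibition reaching at least a set limit at 20 µM in the primary screen, cut at about 59% in these data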;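 further: 0% = DMSO wells with substrate and 100% = DMSO wells lacking glucose-6-phosphate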
# PfG6PD confirm: PfG6PD inhibitors, hit retest, confirmation, biochemical, fluorescence intensity, single concentration | AID 504753, 2011 | inhibition, % at 20 µM | actives 34% (n = 2,400) | recombinant PfGluPho, NADPH-diaphorase-resazurin fluorescence | shares compounds with PfG6PD inh;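 active means inhibition of at least 50% at 20 µM in any single replicate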;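 further: 0% = DMSO with substrate and 100% = DMSO lacking glucose-6-phosphate substrate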
# Diaphorase 10uM: diaphorase inhibitors and chemical oxidizers, confirmation, counter-screen for P. falciparum G6PD inhibitor project, biochemical, fluorescence intensity, 10 µM NADPH. inhibition, % at 20 µM. shares compounds with PfG6PD inh. actives 39% (n = 820). diaphorase-coupled resazurin reduction, NADPH 10 uM;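 active means average inhibition reaching 50% or more with the compound at 20 µM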;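 further: resorufin red fluorescence formed as diaphorase reduces resazurin using NADPH; 0% = DMSO with enzyme and 100% = DMSO without enzyme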
# Diaphorase 30uM: diaphorase inhibitors and chemical oxidizers, confirmation, counter-screen for P. falciparum G6PD inhibitor project, biochemical, fluorescence intensity, 30 µM NADPH | shares compounds with PfG6PD inh | Diaphorase/resazurin coupled assay, resorufin fluorescence | inhibition, % at 20 µM | actives 29% (n = 820) | AID 504863, 2011;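 active means inhibition averaging 50% or more, tested at 20 µM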;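 further: 0% = DMSO with enzyme and 100% = DMSO wells lacking diaphorase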
# Active calls of the source: *; / = not tested or not shown; ! = a repeat was not active. Most compounds without a hit are left out; they make up all but 2.2% or so of the library.
SMILES,Exocytosis inh,HKDC1 inh,ABHD5-PLIN5 inh,PfG6PD inh,PfG6PD confirm,others
CC(C)C(=O)NC(c1ccco1)c1ccc2cccnc2c1O (configuration not stated),4,-17,2,-42,/,
CC(C)NC(=O)C(c1ccc(F)cc1)N(Cc1ccco1)C(=O)CCC(=O)Nc1ccccn1 (configuration not stated),4,-4,5,13,/,
CC1CCc2c(nc3sc4c(c3c2N)CCCC4)C1 (configuration not stated),10,-6,2,95*,57*,Diaphorase 10uM=51*;Diaphorase 30uM=41
O=S(=O)(Nc1cccc2cccnc12)c1ccccc1,1,15,-5,96*,52*,Diaphorase 10uM=61*;Diaphorase 30uM=40
O=C1N=C(c2ccccc2)S/C1=C\c1cccs1,-4,4,-14,63*,30,
Cc1cccc(NC(=O)CSc2nnc(-c3cc(C)[nH]n3)n2N)c1,8,-4,/,12,/,
CC1=CC(=O)C(C(C)C)=C/C1=N/OS(=O)(=O)c1ccccc1,10,16,22,105*,96*,Diaphorase 10uM=73*;Diaphorase 30uM=77*
CCC1(c2ccc(F)cc2)NC(=O)N(CC(=O)N(C)C2CCS(=O)(=O)C2)C1=O (configuration not stated),3,-8,0,6,/,
C=CCn1c(SCC(=O)Nc2ccc(F)cc2)nnc1-c1cnccn1,-3,-2,-4,64*,35,
CC1=CC(=O)C=C(C)C1=NOS(=O)(=O)c1ccccc1,37,12,-18,112*,111*,Diaphorase 10uM=103*;Diaphorase 30uM=100*
COCCNC(=S)Nc1ccc(N2CCCCC2)cc1,2,-18,-4,64*,14,
N#Cc1ccc(N=c2ssnc2Cl)cc1,99*!,-13,-3,93*,56*,Diaphorase 10uM=-32;Diaphorase 30uM=-24
Cn1c(=O)c2[nH]c(-c3ccccc3)c(O)c2n(C)c1=O,6,1,-2,71*,59*,Diaphorase 10uM=-2;Diaphorase 30uM=10
COc1ccc(-c2cn3cc(C)ccc3n2)cc1F,-1,-5,-4,107*,73*,Diaphorase 10uM=64*;Diaphorase 30uM=54*
CC/C(=N\Nc1ccc([N+](=O)[O-])cc1)c1ccccc1,1,-6,3,74*,-15,
Cc1ccc(NC(=S)NNC(=S)Nc2ccc(C)cc2)cc1,0,-10,-19,78*,11,
CCOC(=O)c1ccc(NC(=O)CN2CCN(C(=O)C3CCCO3)CC2)cc1 (configuration not stated),-34,-6,-2,-11,/,
CC1(C)CC(=O)C2=C(C1)NC(=S)C(C#N)C21CCCCC1 (configuration not stated),24,2,-17,76*,18,
CC(C)C[C@@]12C(=O)N(c3cccc(F)c3)C(=O)N1[C@H](c1ccc(Cl)cc1)[C@@H]1C(=O)N(C3CCCCC3)C(=O)[C@@H]12,-22,0,-6,5,/,
Cc1cc2c(c(=O)n1Cc1cccnc1)C(c1ccccc1)C(C#N)=C(N)O2 (configuration not stated),8,-3,-2,-10,/,
COC(=O)CCCC1=CC2=CC(=O)C(C)(OC(=O)c3cccs3)C(=O)C2=CN1CCCOC(C)C (configuration not stated),3,22,-7,62*,20,
COc1ccccc1NC(=O)NCCN1CCN(c2cccc(Cl)c2)CC1,4,0,11,-17,/,
c1ccc(OCc2nnc3n2N=C(c2ccccc2)CS3)cc1,1,-11,-3,100*,58*,Diaphorase 10uM=41;Diaphorase 30uM=29
CCC(CC)c1ncc[nH]1,-2,-7,-5,13,/,
CCCSc1nc2c([nH]1)c(=O)n(C)c(=S)n2C,-1,-2,3,21,/,
SMILES,Exocytosis inh,HKDC1 inh,ABHD5-PLIN5 inh,PfG6PD inh,PfG6PD confirm,others
COc1ccc(C)cc1Nc1n[n+](-c2ccccc2)c(-c2c(Cl)cccc2Cl)s1,/,3,/,73*,40,
N#Cc1ccc(-c2nc3ccc(Br)cn3c2Cc2ccccc2)cc1,13,/,-5,89*,13,
CN(C)C(=O)c1ccc(NC(=O)COC(=O)C2CCN(S(=O)(=O)c3ccc4c(c3)OCCO4)CC2)cc1,-8,3,10,-14,/,
C=CCC[C@@H](CCCCC)OC(=O)/C=C/[C@@H](O)[C@H](O)C[C@@H](O)CC=C,1,/,2,/,/,
Cc1ccc(C(=O)NCc2ccc3c(c2)OCO3)o1,4,-1,13,-16,/,
O=Cc1cn(-c2ccccc2)nc1-c1ccccc1,5,2,3,-8,/,
CC(CC(=O)N1CCN(c2ccc(C(F)(F)F)cn2)CC1)n1ccnc1 (configuration not stated),-2,-1,7,-6,/,
Cc1ccc(-c2csc(NC(=O)c3ccccc3F)c2C(=O)O)cc1,20,14,6,73*,51*,Diaphorase 10uM=36;Diaphorase 30uM=40
CN(C)c1ccc2nc3ccc(=O)cc-3sc2c1,1,/,-9,78*,49*,Diaphorase 10uM=24;Diaphorase 30uM=28
CC(C)(C)[C@@H]1C=C(C(N)=O)O[C@H](OCCCCO)C1,6,7,-3,7,/,
CC(O)(c1cccc(F)c1)c1nc(-c2ccoc2)cs1 (configuration not stated),-2,/,21,/,/,
O=S(=O)(c1ccc(F)cc1)N1CCN(Cc2cc3c(cc2Br)OCCO3)CC1,4,6,-13,-3,/,
Cc1nc2cc(C)c(C)cc2s1,-1,15,-5,-12,/,
CCCc1nc(SCC(=O)c2ccccc2)c2c(=O)n(C)c(=O)n(C)c2n1,4,0,0,71*,24,
CCN(c1ccccc1C(=O)O)S(=O)(=O)c1ccc2[nH]c(=O)[nH]c2c1,-5,1,-1,3,/,
CC1(Cc2cc(Cl)ccc2C(F)(F)F)C(=O)Nc2c(Cl)cccc21 (configuration not stated),1,/,-2,/,/,
COCCN1C[C@@H](CO)O[C@@H](n2cnc3c(NCc4ccco4)ncnc32)C1,-2,/,13,/,/,
CC(=NNC(=S)Nc1ccc(C)cc1)c1ccccn1,-4,-39,-6,29,/,
Cc1cccc(NS(=O)(=O)c2c(C)nc3scc(C)n3c2=O)c1,1,-5,-2,-14,/,
Cc1ccc(N(CC(=O)NCc2ccco2)C(=O)CCC(=O)Nc2ccccn2)c(C)c1,12,-7,-13,-5,/,
COc1cccc(-c2nn(C)c3sc(C(=O)NCc4ccc(C)o4)cc23)c1,0,6,14,64*,-9,

# Bioassay records: PubChem BioAssay, several laboratories
